Measurements published in ChEMBL document CHEMBL3745659, “Synthesis and Characterization of 4,11-Diaminoanthra[2,3-b]furan-5,10-diones: Tumor Cell Apoptosis through tNOX-Modulated NAD(+)/NADH Ratio and SIRT1” (J Med Chem, 2015).
The source made the active and inactive calls. No cut-off for these calls is given here.

Columns and labels:
AGS [1] = test: Induction of apoptosis in human AGS cells assessed as change in mitochondrial transmembrane potential incubated for 1.5 hrs by DiOC6(3) dye-based flow cytometric analysis; type: functional, cell-based
CCRF-CEM = test: Antiproliferative activity against human CEM cells after 72 hrs by MTT assay; type: functional, cell-based
K562 = test: Antiproliferative activity against human K562 cells after 72 hrs by MTT assay; type: functional, cell-based; conditions: K562, 72 h
[2] = target: T1, DNA topoisomerase 1 (Homo sapiens) (UniProt P11387); test: Inhibition of Top1 (unknown origin)-mediated relaxation of pBR322 DNA at 2.5 uM incubated for 30 mins by ethidium bromide staining-based gel electrophoresis assay
T1 sequence (whole entry): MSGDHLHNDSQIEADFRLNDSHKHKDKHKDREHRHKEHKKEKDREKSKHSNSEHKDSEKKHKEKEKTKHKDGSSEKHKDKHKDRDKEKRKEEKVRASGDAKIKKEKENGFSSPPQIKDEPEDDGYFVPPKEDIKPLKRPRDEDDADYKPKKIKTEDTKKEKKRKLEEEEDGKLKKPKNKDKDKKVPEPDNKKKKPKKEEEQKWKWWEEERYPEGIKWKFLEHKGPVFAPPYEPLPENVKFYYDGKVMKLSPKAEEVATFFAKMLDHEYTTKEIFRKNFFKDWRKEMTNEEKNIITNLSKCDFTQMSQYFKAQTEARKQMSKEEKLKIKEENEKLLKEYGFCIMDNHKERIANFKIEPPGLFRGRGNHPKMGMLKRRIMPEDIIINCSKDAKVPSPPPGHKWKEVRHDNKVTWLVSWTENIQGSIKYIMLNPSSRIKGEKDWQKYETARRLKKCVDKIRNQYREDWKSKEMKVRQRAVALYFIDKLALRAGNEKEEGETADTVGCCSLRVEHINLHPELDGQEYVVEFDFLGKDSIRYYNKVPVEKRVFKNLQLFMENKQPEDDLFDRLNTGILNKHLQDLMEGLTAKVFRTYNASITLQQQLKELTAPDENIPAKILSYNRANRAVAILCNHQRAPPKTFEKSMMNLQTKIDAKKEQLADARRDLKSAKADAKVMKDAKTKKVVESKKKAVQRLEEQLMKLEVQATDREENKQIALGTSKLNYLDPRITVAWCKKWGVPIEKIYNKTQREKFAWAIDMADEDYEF
Procedure, shortened: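 Supercoiled pBR322 plasmid treated with Top1 without drug or with compound at 0.5, 2.5 or 10 µM; camptothecin as reference; relaxation assessed by gel electrophoresis.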

AGS [3] = test: Induction of apoptosis in human AGS cells after 24 hrs by annexin V-FITC staining-based flow cytometric analysis; type: functional, cell-based
Procedure, shortened: (§1)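 AGS cells exposed to compound for 24 h; Annexin V-FITC staining and flow cytometry used to give percentage of apoptotic cells; mean ± S.E. from at least three independent experiments.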

AGS [4] = test: Induction of apoptosis in human AGS cells assessed as necrotic cells at 0.05 uM after 24 hrs by annexin V-FITC staining-based flow cytometric analysis (Rvb=0.9%); type: functional; procedure, shortened: as §1
AGS [5] = test: Induction of apoptosis in human AGS cells assessed as necrotic cells at 0.1 uM after 24 hrs by annexin V-FITC staining-based flow cytometric analysis (Rvb=0.9%); type: functional; procedure, shortened: as §1
AGS [6] = test: Induction of apoptosis in human AGS cells assessed as necrotic cells at 1 uM after 24 hrs by annexin V-FITC staining-based flow cytometric analysis (Rvb=0.9%); type: functional; procedure, shortened: as §1
AGS [7] = test: Induction of apoptosis in human AGS cells assessed as late apoptotic cells at 0.1 uM after 24 hrs by annexin V-FITC staining-based flow cytometric analysis (Rvb=0.3%); type: functional; procedure, shortened: as §1
AGS [8] = test: Induction of apoptosis in human AGS cells assessed as early apoptotic cells at 0.1 uM after 24 hrs by annexin V-FITC staining-based flow cytometric analysis (Rvb=7.2%); type: functional; procedure, shortened: as §1
AGS [9] = test: Induction of apoptosis in human AGS cells assessed as viable cells at 0.05 uM after 24 hrs by annexin V-FITC staining-based flow cytometric analysis (Rvb=91.5%); type: functional; conditions: read-out: Activity; procedure, shortened: as §1
AGS [10] = test: Induction of apoptosis in human AGS cells assessed as viable cells at 0.1 uM after 24 hrs by annexin V-FITC staining-based flow cytometric analysis (Rvb=91.5%); type: functional; conditions: read-out: Activity; procedure, shortened: as §1
AGS [11] = test: Induction of apoptosis in human AGS cells assessed as viable cells at 1 uM after 24 hrs by annexin V-FITC staining-based flow cytometric analysis (Rvb=91.5%); type: functional; conditions: read-out: Activity; procedure, shortened: as §1
AGS [12] = test: Upregulation of caspase3-directed PARP cleavage in human AGS cells at 5 uM after 24 hrs by Western blot analysis; type: functional, cell-based
AGS [13] = test: Downregulation of Bid protein level in human AGS cells after 24 hrs by Western blot analysis; type: functional, cell-based
AGS [14] = test: Upregulation of acetylated p53 level in human AGS cells at 1 and 5 uM after 24 hrs by Western blot analysis; type: functional, cell-based
AGS [15] = test: Downregulation of SIRT1 protein level in human AGS cells at 1 and 5 uM after 24 after 24 hrs by Western blot analysis; type: functional, cell-based
AGS [16] = test: […] in human AGS cells assessed as upregulation of E-Cad after 24 hrs by Western blot analysis; type: functional, cell-based
AGS [17] = test: […] in human AGS cells assessed as downregulation of N-Cad after 24 hrs by Western blot analysis; type: functional, cell-based
[18] = target: DNA topoisomerase 2-alpha (Homo sapiens) (UniProt P11388); test: Inhibition of Top2 (unknown origin)-mediated relaxation of pBR322 DNA at 0.1 to 2.5 uM incubated for 30 mins by ethidium bromide staining-based gel electrophoresis assay
Sequence of DNA topoisomerase 2-alpha (Homo sapiens) (P11388 whole entry): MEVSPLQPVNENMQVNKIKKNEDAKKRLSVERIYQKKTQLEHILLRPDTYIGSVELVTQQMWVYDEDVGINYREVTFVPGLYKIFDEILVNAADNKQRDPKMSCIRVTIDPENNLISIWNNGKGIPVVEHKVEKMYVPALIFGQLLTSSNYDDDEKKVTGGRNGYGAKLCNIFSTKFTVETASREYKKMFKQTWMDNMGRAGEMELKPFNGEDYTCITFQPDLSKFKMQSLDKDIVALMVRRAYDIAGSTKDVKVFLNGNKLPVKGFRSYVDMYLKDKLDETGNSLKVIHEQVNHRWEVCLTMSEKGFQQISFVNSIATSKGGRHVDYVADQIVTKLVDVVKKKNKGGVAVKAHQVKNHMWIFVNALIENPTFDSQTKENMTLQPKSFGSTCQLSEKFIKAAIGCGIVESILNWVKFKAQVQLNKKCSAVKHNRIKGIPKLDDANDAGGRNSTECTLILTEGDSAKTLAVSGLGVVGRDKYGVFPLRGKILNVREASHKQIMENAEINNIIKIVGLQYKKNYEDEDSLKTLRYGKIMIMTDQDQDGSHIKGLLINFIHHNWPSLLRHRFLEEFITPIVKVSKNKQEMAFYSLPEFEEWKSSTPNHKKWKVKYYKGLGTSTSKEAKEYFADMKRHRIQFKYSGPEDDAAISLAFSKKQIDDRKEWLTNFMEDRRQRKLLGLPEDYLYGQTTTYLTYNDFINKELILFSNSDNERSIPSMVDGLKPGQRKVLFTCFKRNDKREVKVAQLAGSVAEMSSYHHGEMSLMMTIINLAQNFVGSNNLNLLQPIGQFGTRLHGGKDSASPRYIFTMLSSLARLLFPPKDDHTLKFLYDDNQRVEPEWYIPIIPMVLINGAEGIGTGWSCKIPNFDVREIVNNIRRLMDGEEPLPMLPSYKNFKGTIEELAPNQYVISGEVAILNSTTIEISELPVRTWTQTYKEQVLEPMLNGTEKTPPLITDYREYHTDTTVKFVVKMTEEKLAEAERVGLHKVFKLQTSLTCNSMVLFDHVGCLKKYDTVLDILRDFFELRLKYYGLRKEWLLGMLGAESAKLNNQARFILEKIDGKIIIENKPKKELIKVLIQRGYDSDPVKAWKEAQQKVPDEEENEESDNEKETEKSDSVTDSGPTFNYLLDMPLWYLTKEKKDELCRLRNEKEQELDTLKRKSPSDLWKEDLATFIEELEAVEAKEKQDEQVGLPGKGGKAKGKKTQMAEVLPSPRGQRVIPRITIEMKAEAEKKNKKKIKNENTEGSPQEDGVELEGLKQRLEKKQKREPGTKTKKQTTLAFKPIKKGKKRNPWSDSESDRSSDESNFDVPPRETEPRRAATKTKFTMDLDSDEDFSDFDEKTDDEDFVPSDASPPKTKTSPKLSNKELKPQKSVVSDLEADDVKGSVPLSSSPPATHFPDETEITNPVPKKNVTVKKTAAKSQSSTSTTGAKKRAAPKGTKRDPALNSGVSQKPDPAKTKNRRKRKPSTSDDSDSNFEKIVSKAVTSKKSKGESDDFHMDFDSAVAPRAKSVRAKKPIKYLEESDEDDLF

CNCCNc1c2c(c(NCCNC)c3occc13)C(=O)c1ccccc1C2=O
Activity (AGS [1]): Active | IC50 (CCRF-CEM): 190 nM | IC50 (K562): 210 nM | inhibition [2]: Active | Activity (AGS [3]): Dose-dependent effect | Activity (AGS [4]): 7.5% | Activity (AGS [5]): 10.2% | Activity (AGS [6]): 15.4% | Activity (AGS [7]): 1.5% | Activity (AGS [8]): 25.1% | viability at 0.05 µM (AGS [9]): 78.9% | viability at 0.1 µM (AGS [10]): 63.2% | viability at 1 µM (AGS [11]): 61.6% | Activity (AGS [12]): Active | Activity (AGS [13]): Active | Activity (AGS [14]): Active | Activity (AGS [15]): Active | Activity (AGS [16]): Active | Activity (AGS [17]): Active | inhibition [18]: Active
